Reference: ChEMBL document CHEMBL1275265, “Synthesis and biological evaluation of N-antipyrine-4-substituted amino-3-chloromaleimide derivatives” (Eur J Med Chem, 2010)
Values after ≈ are worked out from the molar mass of the structure shown. Active and inactive are the calls of the source. No cut-off for these calls is given here.

Legend:
[1] = Toxicity in Artemia salina assessed as mortality after 24 hrs; format: organism-based; settings: in vivo
How it was run: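 Artemia salina hatched at pH 9.0 (Na2CO3), 25 °C, strong aeration, continuous light (2000 Lux). Phototropic nauplii were collected about 12 h after hatching, and groups of 10 were exposed per well to various compound concentrations for 24 h. Survivors were counted and % deaths calculated.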

[2] = test system: Aspergillus niger; assay: Antifungal activity against Aspergillus niger ATCC 9092 by agar dilution method; format: functional, organism-based
How it was run: (§1)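 Filamentous fungi (hyalohyphomycetes, dermatophytes) were grown on SDA. Spore suspensions were set to 1.0–5.0 × 10^6 spores/mL by hemocytometer count. 1 µL was inoculated onto 1 mL SDA slants holding compound at 10–100 µg/mL (two-fold DMSO dilutions, final DMSO ≤2%), then incubated at 28–30 °C. Drug-free blank and ketoconazole control included; repeated three times; MIC determined.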

[3] = test system: Candida albicans; assay: Antifungal activity against Candida albicans ATCC 10231 by agar dilution method; format: functional, organism-based
How it was run: (§2)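 Yeasts were grown on Sabouraud dextrose agar and adjusted to 1.0–5.0 × 10^6 cell/mL (0.5 McFarland). Agar dilution used 1 mL SDA slants holding two-fold DMSO dilutions of compound at 10–100 µg/mL, with final DMSO ≤2%. 1 µL of inoculum was added per slant, then incubated at 35 °C. Drug-free blank and ketoconazole positive control included; triplicate runs; MIC read.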

[4] = test system: Nannizzia gypsea; assay: Antifungal activity against Microsporum gypseum C115 by agar dilution method; format: functional; how it was run: as §1
[5] = test system: Trichophyton mentagrophytes; assay: Antifungal activity against Trichophyton mentagrophytes ATCC 9972 by agar dilution method; format: functional; how it was run: as §1
[6] = test system: Mus musculus; assay: Antinociceptive activity in Swiss mouse assessed as inhibition of acetic acid-induced writhing at 10 mg/kg, ip administered 30 mins before acetic acid challenge measured after 20 mins relative to control; format: functional; settings: route intraperitoneal
How it was run: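 Mice were given 10 mg/kg i.p. in Tween 80/0.9% NaCl (Tween ≤5%) 30 min before i.p. 0.6% acetic acid, at 20–22 °C. Abdominal constrictions plus hind-limb stretching were counted cumulatively over 20 min in individual funnels. Groups of six, randomized and blinded. Inhibition was calculated versus vehicle controls (10 ml/kg i.p.); ANOVA with Dunnett's test.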

[7] = test system: Trichophyton rubrum; assay: Antifungal activity against Trichophyton rubrum C137 by agar dilution method; format: functional; how it was run: as §1
[8] = test system: Rhizopus; assay: Antifungal activity against Rhizopus CL35 by agar dilution method; format: functional; how it was run: as §1
[9] = test system: Microsporum canis; assay: Antifungal activity against Microsporum canis C112 by agar dilution method; format: functional, organism-based; how it was run: as §1
[10] = test system: Aspergillus fumigatus; assay: Antifungal activity against Aspergillus fumigatus ATCC 26934 by agar dilution method; format: functional; how it was run: as §1
[11] = test system: Pseudomonas aeruginosa; assay: Antibacterial activity against Pseudomonas aeruginosa ATCC 27853 at < 100 ug/mL by agar dilution method; format: functional, organism-based
How it was run: (§3)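 Agar dilution on 1 mL Mueller-Hinton agar slants. Compounds were serially two-fold diluted in DMSO (final DMSO ≤2%) to give 10–100 µg/mL in the medium. Bacteria were grown on MHA at 35 °C for 24 h, suspended in 0.86% saline at 1.5 × 10^8 cell/mL (0.5 McFarland), and 1 µL was added per slant. Slants were incubated at 35 °C. Drug-free blank included; each assay run three times; MIC recorded.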

[12] = test system: Streptococcus agalactiae; assay: Antibacterial activity against Streptococcus agalactiae ATCC 13813 at < 100 ug/mL by agar dilution method; format: functional; how it was run: as §3
[13] = test system: Staphylococcus aureus; assay: Antibacterial activity against Staphylococcus aureus ATCC 6538P at < 100 ug/mL by agar dilution method; format: functional, organism-based; how it was run: as §3
[14] = test system: Bacillus subtilis; assay: Antibacterial activity against Bacillus subtilis ATCC 23858 at < 100 ug/mL by agar dilution method; format: functional, organism-based; how it was run: as §3
[15] = test system: Pichia kudriavzevii; assay: Antifungal activity against Candida krusei ATCC 6582 by agar dilution method; format: functional, organism-based; how it was run: as §2
[16] = test system: Proteus mirabilis; assay: Antibacterial activity against Proteus mirabilis ATCC 25933 at < 100 ug/mL by agar dilution method; format: functional, organism-based; how it was run: as §3
[17] = test system: Aspergillus flavus; assay: Antifungal activity against Aspergillus flavus ATCC 9170 by agar dilution method; format: functional, organism-based; how it was run: as §1
[18] = test system: Salmonella typhimurium; assay: Antibacterial activity against Salmonella Typhimurium ATCC 14028 at < 100 ug/mL by agar dilution method; format: functional, organism-based; settings: Salmonella enterica subsp. enterica serovar Typhimurium; how it was run: as §3
[19] = test system: Escherichia coli; assay: Antibacterial activity against Escherichia coli ATCC 11775 at < 100 ug/mL by agar dilution method; format: functional, organism-based; how it was run: as §3
[20] = test system: Bacillus cereus; assay: Antibacterial activity against Bacillus cereus ATCC 14579 at < 100 ug/mL by agar dilution method; format: functional; how it was run: as §3
[21] = test system: Staphylococcus saprophyticus; assay: Antibacterial activity against Staphylococcus saprophyticus ATCC 35552 at < 100 ug/mL by agar dilution method; format: functional, organism-based; how it was run: as §3
[22] = test system: Cryptococcus neoformans; assay: Antifungal activity against Cryptococcus neoformans ATCC 32264 by agar dilution method; format: functional; how it was run: as §2
[23] = test system: Enterobacter cloacae; assay: Antibacterial activity against Enterobacter cloacae ATCC 35030 at < 100 ug/mL by agar dilution method; format: functional, organism-based; how it was run: as §3
[24] = test system: Mus musculus; assay: Antinociceptive activity in Swiss mouse assessed as inhibition of formalin-induced paw licking activity at 10 mg/kg, ip administered 30 mins before formalin challenge measured after 15 to 30 mins; format: functional; settings: route intraperitoneal
How it was run: (§4)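 Formalin test in mice pretreated i.p. with vehicle or 10 mg/kg test agent 30 min before formalin injection. Animals were acclimatized 5 min in a glass cylinder with an angled mirror. Licking time was recorded for the early phase (0–5 min) and the late phase (15–30 min) after formalin. Values are mean ± S.E.M.; ANOVA with Dunnett's test.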

[25] = test system: Mus musculus; assay: Antinociceptive activity in Swiss mouse assessed as inhibition of formalin-induced paw licking activity at 10 mg/kg, ip administered 30 mins before formalin challenge measured after 5 mins; format: functional; settings: route intraperitoneal; how it was run: as §4
[26] = test system: Mus musculus; assay: Antinociceptive activity in Swiss mouse assessed as inhibition of acetic acid-induced abdominal contraction at 0.1 to 100 mg/kg, ip administered 30 mins before acetic acid challenge measured after 20 mins relative to control; format: functional, Abdominal cavity; settings: dose mg/kg 0.1-100; route intraperitoneal
How it was run: (§5)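 Writhing dose-response in mice: compounds at 0.1–10 mg/kg and standard drugs at 10–100 mg/kg, i.p. in Tween 80/saline, 30 min before i.p. 0.6% acetic acid. Constrictions and stretches were counted for 20 min at 20–22 °C, with six to eight animals per group. ID50 (dose halving the response versus control) was given as geometric mean with 95% confidence limits.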

[27] = test system: Mus musculus; assay: Ratio of acetyl salicylic acid ID50 to compound ID50 for inhibition of acetic acid-induced abdominal contraction in ip dosed Swiss mouse; format: functional, Abdominal cavity
[28] = test system: Mus musculus; assay: Antinociceptive activity in ip dosed Swiss mouse assessed as inhibition of acetic acid-induced abdominal contraction administered 30 mins before acetic acid challenge measured after 20 mins; format: functional; settings: Abdominal cavity, read-out: ID50 (the source's name); how it was run: as §5
[29] = test system: Mus musculus; assay: Ratio of metamizole ID50 to compound ID50 for inhibition of acetic acid-induced abdominal contraction in ip dosed Swiss mouse; format: functional, Abdominal cavity

SMILES | LC50 at 24 h [1] | Activity [2] | Activity [3] | MIC [4] | MIC [5] | inhibition in vivo at 10 mg/kg [6] | MIC [7] | MIC [8] | Activity [9] | MIC [10] | Activity [11] | Activity [12] | Activity [13] | Activity [14] | Activity [16] | Activity [18] | Activity [19] | Activity [20] | Activity [21] | Activity [23] | also measured
CCc1ccc(NC2=C(Cl)C(=O)N(c3c(C)n(C)n(-c4ccccc4)c3=O)C2=O)cc1 | > 1000 µg/mL | Active | Active | 100 µg/mL (≈ 229 µM) | > 100 µg/mL | 49.5% | > 100 µg/mL | > 100 µg/mL | Active | > 100 µg/mL | inactive | inactive | inactive | inactive | inactive | inactive | inactive | inactive | inactive | inactive | Activity [15]: Active; Activity [17]: Active; MIC [22]: > 100 µg/mL
Cc1c(N2C(=O)C(Cl)=C(Nc3ccc(Cl)cc3)C2=O)c(=O)n(-c2ccccc2)n1C | > 1000 µg/mL | – | – | – | – | 97.4% | – | – | – | – | inactive | inactive | inactive | inactive | inactive | inactive | inactive | inactive | inactive | inactive | inhibition in vivo at 10 mg/kg [24]: 29.3%; inhibition in vivo at 10 mg/kg [25]: 28.2%; inhibition (INH) [26]: 97.4%; Ratio [27]: 33; ED50 [28]: 4.05 µmol/kg
Cc1c(N2C(=O)C(Cl)=C(Nc3ccc(Cl)c(Cl)c3)C2=O)c(=O)n(-c2ccccc2)n1C | > 1000 µg/mL | Active | Active | 100 µg/mL (≈ 209 µM) | > 100 µg/mL | 75% | > 100 µg/mL | 80 µg/mL (≈ 167 µM) | Active | > 100 µg/mL | inactive | inactive | inactive | inactive | inactive | inactive | inactive | inactive | inactive | inactive | Activity [15]: Active; Activity [17]: Active; MIC [22]: > 100 µg/mL
Cc1c(N2C(=O)C(Cl)=C(NCc3ccccc3)C2=O)c(=O)n(-c2ccccc2)n1C | > 1000 µg/mL | Active | Active | > 100 µg/mL | 100 µg/mL (≈ 236 µM) | 35.4% | 100 µg/mL (≈ 236 µM) | > 100 µg/mL | Active | 100 µg/mL (≈ 236 µM) | inactive | inactive | inactive | inactive | inactive | inactive | inactive | inactive | inactive | inactive | Activity [15]: Active; Activity [17]: Active; MIC [22]: 40 µg/mL (≈ 94.6 µM)
Cc1c(N2C(=O)C(Cl)=C(Nc3ccc(Br)cc3)C2=O)c(=O)n(-c2ccccc2)n1C | > 1000 µg/mL | Active | Active | > 100 µg/mL | > 100 µg/mL | 97.5% | > 100 µg/mL | 100 µg/mL (≈ 205 µM) | Active | > 100 µg/mL | inactive | inactive | inactive | inactive | inactive | inactive | inactive | inactive | inactive | inactive | inhibition in vivo at 10 mg/kg [24]: 22.5%; Ratio [29]: 284; inhibition in vivo at 10 mg/kg [25]: 11.4%; inhibition (INH) [26]: 97.5%; Activity [15]: Active; Ratio [27]: 233; ED50 [28]: 0.57 µmol/kg; Activity [17]: Active; MIC [22]: > 100 µg/mL
Cc1c(N2C(=O)C(Cl)=C(Nc3ccccc3)C2=O)c(=O)n(-c2ccccc2)n1C | > 1000 µg/mL | Active | Active | > 100 µg/mL | > 100 µg/mL | 71.6% | > 100 µg/mL | 80 µg/mL (≈ 196 µM) | Active | > 100 µg/mL | inactive | inactive | inactive | inactive | inactive | inactive | inactive | inactive | inactive | inactive | Activity [15]: Active; Activity [17]: Active; MIC [22]: > 100 µg/mL
CC(=O)Oc1ccccc1C(=O)O [ASPIRIN] | – | – | – | – | – | 35% | – | – | – | – | – | – | – | – | – | – | – | – | – | – | inhibition in vivo at 10 mg/kg [24]: 45%; inhibition in vivo at 10 mg/kg [25]: 16%; inhibition (INH) [26]: 83%
Cc1c(N2C(=O)C(Cl)=C(Nc3ccc(F)cc3)C2=O)c(=O)n(-c2ccccc2)n1C | > 1000 µg/mL | Active | Active | 100 µg/mL (≈ 234 µM) | > 100 µg/mL | 93.2% | > 100 µg/mL | > 100 µg/mL | Active | > 100 µg/mL | inactive | inactive | inactive | inactive | inactive | inactive | inactive | inactive | inactive | inactive | inhibition in vivo at 10 mg/kg [24]: 4.5%; Ratio [29]: 222; inhibition in vivo at 10 mg/kg [25]: 28.9%; inhibition (INH) [26]: 96.7%; Activity [15]: Active; Ratio [27]: 182; ED50 [28]: 0.73 µmol/kg; Activity [17]: Active; MIC [22]: > 100 µg/mL
